According to PMC3857970 (European journal of medicinal chemistry, 2012):

Target: recombinant human ALR2 (Homo sapiens, UniProt P15121)
Assay: ALR2 inhibition assay
Assay type: biochemical
Settings: not given

Compound | IC50 [µM] | ALR2 inhibitory activity (in words)
COc1cc(/C=C/C(=O)N2CCC=C(C(O)c3ccc(F)cc3)C2=O)cc(OC)c1OC (stereo not drawn) [Compound 32b, (E)-3-((4-Fluorophenyl)(hydroxy)methyl)-1-(3-(3,4,5-trimethoxyphenyl)acryloyl)-5,6-dihydropyridin-2(1H)-one] | > 500 | –
COc1cc(C(CC(=O)N2CCC(c3cn(C)c4ccccc34)CC2=O)c2cn(C)c3ccccc23)cc(OC)c1OC (stereo not drawn) [Compound 3b, 1-(3-(3,4,5-Trimethoxyphenyl)-3-(1-methyl-1H-indol-3-yl)propanoyl)-4-(1-methyl-1H-indol-3-yl)piperidin-2-one] | > 500 | –
COc1cc(/C=C/C(=O)N2CCC=CC2=O)cc(OC)c1OC [Compound 1, 5,6-Dihydro-1-((E)-3-(3,4,5-trimethoxyphenyl)acryloyl) pyridin-2(1H)-one] | – | moderate activity
COc1cc(C(CC(=O)N2CCC=CC2=O)c2c[nH]c3ccccc23)cc(OC)c1OC (stereo not drawn) [Compound 2a, 1-(3-(1H-Indol-3-yl)-3-(3,4,5-trimethoxyphenyl)propanoyl)-5,6-dihydropyridin-2(1H)-one] | > 500 | –
COc1cc(/C=C/C(=O)N2CCC=C(C(O)c3ccc([N+](=O)[O-])cc3)C2=O)cc(OC)c1OC (stereo not drawn) [Compound 32d, (E)-3-(Hydroxy(4-nitrophenyl)methyl)-1-(3-(3,4,5-trimethoxyphenyl)acryloyl)-5,6-dihydropyridin-2(1H)-one] | > 500 | –
COc1cc(/C=C/C(=O)N2CCC=C(C(O)c3ccccc3)C2=O)cc(OC)c1OC (stereo not drawn) [Compound 32j, (E)-3-(Hydroxy(phenyl)methyl)-1-(3-(3,4,5-trimethoxyphenyl)acryloyl)-5,6-dihydropyridin-2(1H)-one] | > 500 | –
COC(=O)/C=C/c1cc(OC)c(OC)c(OC)c1 [Compound 5, (E)-Methyl 3-(3,4,5-trimethoxyphenyl)acrylate] | > 500 | –
O=C1C=CCCN1C(=O)C=Cc1ccccc1 [Compound 12, 1-Cinnamoyl-5,6-dihydropyridin-2(1H)-one] | > 500 | –
COc1cc(C(CC(=O)N2CCC(c3c[nH]c4ccc(I)cc34)CC2=O)c2c[nH]c3ccc(I)cc23)cc(OC)c1OC (stereo not drawn) [Compound 3f, 1-(3-(5-Iodo-1H-indol-3-yl)-3-(3,4,5-trimethoxyphenyl)propanoyl)-4-(5-iodo-1H-indol-3-yl)piperidin-2-one] | > 500 | –
COc1cc(C(CC(=O)N2CCC=CC2=O)c2c[nH]c3ccc(I)cc23)cc(OC)c1OC (stereo not drawn) [Compound 2f, 1-(3-(5-Iodo-1H-indol-3-yl)-3-(3,4,5-trimethoxyphenyl)propanoyl)-5,6-dihydropyridin-2(1H)-one] | > 500 | –
COc1cc(/C=C/C(=O)N2CCC=C(C(O)c3ccc(C#N)cc3)C2=O)cc(OC)c1OC (stereo not drawn) [Compound 32e, (E)-4-(Hydroxy(2-oxo-1-(3-(3,4,5-trimethoxyphenyl)acryloyl)-1,2,5,6-tetrahydropyridin-3-yl)methyl)benzonitrile] | > 500 | –
COc1cc(/C=C/C(=O)n2c(=O)oc3ccccc32)cc(OC)c1OC [Compound 35, (E)-3-(3-(3,4,5-Trimethoxyphenyl)acryloyl)benzo[d]oxazol-2(3H)-one] | > 500 | –
O=C1C=CCCN1C(=O)/C=C/c1cccc(Oc2ccccc2)c1 [Compound 20, (E)-1-(3-(3-Phenoxyphenyl)acryloyl)-5,6-dihydropyridin-2(1H)-one] | > 500 | –
O=C1C=CCCN1C(=O)/C=C/c1cccc(C(F)(F)F)c1 [Compound 13, (E)-1-(3-(3-(Trifluoromethyl)phenyl)acryloyl)-5,6-dihydropyridin] | 400 | –
O=C1C=CCCN1C(=O)/C=C/C=C/c1ccc2c(c1)OCO2 [Compound 30, 1-((2E,4E)-5-(Benzo[d][1,3]dioxol-5-yl)penta-2,4-dienoyl)-5,6-dihydropyridin-2(1H)-one] | 500 | –
O=C1C=CCCN1C(=O)/C=C/c1ccc(Cl)cc1 [Compound 17, (E)-1-(3-(4-Chlorophenyl)acryloyl)-5,6-dihydropyridin-2(1H)-one] | > 500 | –
O=C1C=CCCN1C(=O)/C=C/c1ccc2ccccc2c1 [Compound 18, (E)-1-(3-(Naphthalen-2-yl)acryloyl)-5,6-dihydropyridin-2(1H)-one] | 350 | –
COc1cc(/C=C/C(=O)N2CCC=C(C(O)c3ccc4ccccc4c3)C2=O)cc(OC)c1OC (stereo not drawn) [Compound 32h, (E)-3-(Hydroxy(naphthalen-2-yl)methyl)-1-(3-(3,4,5-trimethoxyphenyl)acryloyl)-5,6-dihydropyridin-2(1H)-one] | > 500 | –
COc1cc(/C=C/C(=O)N2CCC=C(C(O)c3ccccn3)C2=O)cc(OC)c1OC (stereo not drawn) [Compound 32f, (E)-3-(Hydroxy(pyridin-2-yl)methyl)-1-(3-(3,4,5-trimethoxyphenyl)acryloyl)-5,6-dihydropyridin-2(1H)-one] | > 500 | –
COc1ccc(OC)c(/C=C/C(=O)N2CCC=CC2=O)c1 [Compound 14, (E)-1-(3-(2,5-Dimethoxyphenyl)acryloyl)-5,6-dihydropyridin-2(1H)-one] | > 500 | –
COc1cc(/C=C/C(=O)N2CCC=C(C(O)c3ccc(C)cc3)C2=O)cc(OC)c1OC (stereo not drawn) [Compound 32i, (E)-3-(Hydroxy(p-tolyl)methyl)-1-(3-(3,4,5-trimethoxyphenyl)acryloyl)-5,6-dihydropyridin-2(1H)-one] | > 500 | –
O=C1C=CCCN1C(=O)/C=C/c1cccs1 [Compound 22, (E)-1-(3-(Thiophen-2-yl)acryloyl)-5,6-dihydropyridin-2(1H)-one] | > 500 | –
COc1cc(C(CC(=O)O)c2c(C)[nH]c3ccccc23)cc(OC)c1OC (stereo not drawn) [Compound 4, 3-(3,4,5-Trimethoxyphenyl)-3-(2-methyl-1H-indol-3-yl) propanoic acid] | 72 | –
O=C1C=CCCN1C(=O)/C=C/c1ccc2c(c1)OCO2 [Compound 16, (E)-1-(3-(Benzo[d][1,3]dioxol-5-yl)acryloyl)-5,6-dihydropyridin-2(1H)-one] | > 500 | –
COc1cc(C(CC(=O)N2CCC(c3c[nH]c4ccccc34)CC2=O)c2c[nH]c3ccccc23)cc(OC)c1OC (stereo not drawn) [Compound 3a, 1-(3-(1H-Indol-3-yl)-3-(3,4,5-trimethoxyphenyl)propanoyl)-4-(1H-indol-3-yl)piperidin-2-one] | 80 | –
COc1cc(/C=C/C(=O)N2CCC=C(C(O)c3ccccc3[N+](=O)[O-])C2=O)cc(OC)c1OC (stereo not drawn) [Compound 32c, (E)-3-(Hydroxy(2-nitrophenyl)methyl)-1-(3-(3,4,5-trimethoxyphenyl)acryloyl)-5,6-dihydropyridin-2(1H)-one] | > 500 | –
COc1cc(/C=C/C(=O)N2CCCC2=O)cc(OC)c1OC [Compound 34, (E)-1-(3-(3,4,5-Trimethoxyphenyl)acryloyl)pyrrolidin-2-one] | > 500 | –
COc1cc(/C=C/C(=O)N2CCCCC2)cc(OC)c1OC [Compound 33, (E)-1-(Piperidin-1-yl)-3-(3,4,5-trimethoxyphenyl) prop-2-en-1-one] | > 500 | –
COc1cc(C(CC(=O)N2CCC=CC2=O)c2cn(C)c3ccccc23)cc(OC)c1OC (stereo not drawn) [Compound 2b, 1-(3-(3,4,5-Trimethoxyphenyl)-3-(1-methyl-1H-indol-3-yl)propanoyl)-5,6-dihydropyridin-2(1H)-one] | 100 | –

Same assay, conditions: Michael adducts from N-benzyl / phenyl indoles

Compound | enhancement of ALR2 inhibitory activity [folds]
COc1cc(C(CC(=O)N2CCC(c3c(-c4ccccc4)[nH]c4ccccc34)CC2=O)c2c(-c3ccccc3)[nH]c3ccccc23)cc(OC)c1OC (stereo not drawn) [Compound 3e, 1-(3-(3,4,5-Trimethoxyphenyl)-3-(2-phenyl-1H-indol-3-yl)propanoyl)-4-(2-phenyl-1H-indol-3-yl)piperidin-2-one] | 40
COc1cc(C(CC(=O)N2CCC(c3cn(Cc4ccccc4)c4ccccc34)CC2=O)c2cn(Cc3ccccc3)c3ccccc23)cc(OC)c1OC (stereo not drawn) [Compound 3c, 1-(3-(1-Benzyl-1H-indol-3-yl)-3-(3,4,5-trimethoxyphenyl)propanoyl)-4-(1-benzyl-1H-indol-3-yl)piperidin-2-one] | 40

Same assay, conditions: average of four experimental values

Compound | IC50 [µM]
O=C1C=CCCN1C(=O)/C=C/c1ccc(Br)cc1 [Compound 15, (E)-1-(3-(4-Bromophenyl)acryloyl)-5,6-dihydropyridin-2(1H)-one] | 350
COc1cc(/C=C/C(=O)N2CCC=C(C(O)c3cccs3)C2=O)cc(OC)c1OC (stereo not drawn) [Compound 32g, (E)-3-(Hydroxy(thiophen-2-yl)methyl)-1-(3-(3,4,5-trimethoxyphenyl)acryloyl)-5,6-dihydropyridin-2(1H)-one] | > 500

Test system: human red blood cells (RBC)
Assay: Sorbitol accumulation in RBC under high glucose conditions
Assay type: cell-based
Settings: ex vivo high glucose conditions
Summary of the method: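 Fasted healthy male donors' heparinised blood; RBC washed three times in isotonic saline at 4 °C, resuspended in Krebs-Ringer bicarbonate pH 7.4 (5% CO2). Duplicates incubated 3 h, 37 °C, 5% CO2, with 5.5 or 55 mM glucose, with test compound at 1.4–20 µM. Cells homogenised in 0.8 M perchloric acid, spun, supernatant adjusted to pH 3.5 with K2CO3; sorbitol measured fluorometrically.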

Compound | effect on sorbitol accumulation (in words)
COc1cc(C(CC(=O)N2CCC(c3c(-c4ccccc4)[nH]c4ccccc34)CC2=O)c2c(-c3ccccc3)[nH]c3ccccc23)cc(OC)c1OC (stereo not drawn) [Compound 3e, 1-(3-(3,4,5-Trimethoxyphenyl)-3-(2-phenyl-1H-indol-3-yl)propanoyl)-4-(2-phenyl-1H-indol-3-yl)piperidin-2-one] | inhibited the sorbitol accumulation
COc1cc(C(CC(=O)N2CCC(c3cn(Cc4ccccc4)c4ccccc34)CC2=O)c2cn(Cc3ccccc3)c3ccccc23)cc(OC)c1OC (stereo not drawn) [Compound 3c, 1-(3-(1-Benzyl-1H-indol-3-yl)-3-(3,4,5-trimethoxyphenyl)propanoyl)-4-(1-benzyl-1H-indol-3-yl)piperidin-2-one] | inhibited the sorbitol accumulation
COc1ccc2[nH]cc(C(CC(=O)N3CCC=CC3=O)c3cc(OC)c(OC)c(OC)c3)c2c1 (stereo not drawn) [Compound 2j, 1-(3-(5-Methoxy-1H-indol-3-yl)-3-(3,4,5-trimethoxyphenyl)propanoyl)-5,6-dihydropyridin-2(1H)-one] | inhibited the sorbitol accumulation
